# This is a sample that favours compounds with a hit; in the whole collection about 3.5% have one here.
# RGS4 block – RGS4 inhibitors, primary screen, cell-based, HEK293 M3R inducible RGS4, calcium flux; AID 463165, 2010; Regulator of G-protein signaling 4 (Homo sapiens), P49798; Fluo-4 calcium flux; active compounds read high; triggered by carbachol at its EC20; 310,000 compounds, 0.45% hits; B-score at 10 µM;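 active = B-score, a plate-corrected calcium signal, over three deviations above library mean, with baseline fluorescence within five deviations of library mean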;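 also: RGS4 expression induced by doxycycline in cells with stable M3 receptor; B-score is computed from the integrated fluorescence ratio over baseline after carbachol; higher B-score means a larger calcium signal and so more RGS4 inhibition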
# Target sequence (P49798 whole entry, looked up): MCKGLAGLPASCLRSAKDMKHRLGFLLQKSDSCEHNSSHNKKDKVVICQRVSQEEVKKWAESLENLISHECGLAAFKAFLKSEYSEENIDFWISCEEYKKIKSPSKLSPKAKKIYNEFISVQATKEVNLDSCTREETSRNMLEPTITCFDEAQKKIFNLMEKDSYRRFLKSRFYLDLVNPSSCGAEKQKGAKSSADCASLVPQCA
# MrgX1 antagonist – antagonists of human MrgX1 receptor, primary screen, HEK293 cells, Fluo-4 calcium flux. Mas-related G-protein coupled receptor member X1 (Homo sapiens), Q96LB2. BAM8-22 antagonism; active compounds read low. B-score at 10 µM. 310,000 compounds, 1.3% hits. AID 588676, 2011;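 active = calcium-response B-score plate-corrected more than 3 library SD below zero, starting fluorescence within 5 deviations, no agonist response on first addition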;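 also: peak minus trough fluorescence over baseline after final BAM8-22 challenge near maximal dose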
# Target sequence (Q96LB2 whole entry, looked up): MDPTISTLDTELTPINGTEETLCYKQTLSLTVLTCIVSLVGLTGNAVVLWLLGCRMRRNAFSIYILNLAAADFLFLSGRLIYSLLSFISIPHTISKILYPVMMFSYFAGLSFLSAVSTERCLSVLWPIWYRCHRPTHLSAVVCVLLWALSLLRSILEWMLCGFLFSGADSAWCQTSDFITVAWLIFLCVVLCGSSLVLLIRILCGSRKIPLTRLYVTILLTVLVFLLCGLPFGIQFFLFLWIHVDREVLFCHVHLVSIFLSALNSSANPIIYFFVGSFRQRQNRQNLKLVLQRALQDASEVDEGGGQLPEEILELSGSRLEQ
# RGS4 pot – RGS4 potentiators or activators, primary screen, cell-based, HEK293 M3R inducible RGS4, calcium flux; B-score at 10 µM; AID 463111, 2010; 310,000 compounds, 0.92% hits; carbachol calcium flux Fluo4; active compounds read low;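 active = B-score of the integrated calcium signal more than 4 SD below the library mean, with starting fluorescence not abnormally high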;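 also: negative B-score means reduced calcium response which marks RGS4 activation or potentiation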
#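 System: HEK293 FlpIn-TREx cells, stable M3R, doxycycline-inducible RGS4. Timing: overnight RGS4 induction, 30 min dye load 37 °C, 20 min compound RT. Also added: carbachol, ECmax concentration. Measured by: Fluo4 fluorescence kinetic imaging of calcium. Evaluation: integrated calcium ratio converted to B score.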
# MrgX1 allo act – positive allosteric modulators of MrgX1, primary screen, HEK293 cells, Fluo-4 calcium flux | Mas-related G-protein coupled receptor member X1 (Homo sapiens), Q96LB2 | FDSS; active compounds read high | B-score at 10 µM | 310,000 compounds, 0.63% hits | AID 588675, 2011;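 active = plate-corrected calcium response at least 3 library SD above typical, normal starting fluorescence, not activating the receptor alone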;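 also: compound read alongside a low EC10 to EC30 dose of BAM8-22 agonist; peak minus trough fluorescence over baseline measured at the second addition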
# MrgX1 ag – agonists of human MrgX1 receptor, primary screen, HEK293 cells, Fluo-4 calcium flux; Mas-related G-protein coupled receptor member X1 (Homo sapiens), Q96LB2; Fluo-4 calcium fluorescence, agonist mode; active compounds read high; B-score at 10 µM; 310,000 compounds, 0.44% hits; AID 588627, 2011;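 active = calcium response B-score plate-corrected fluorescence ratio at least 3 library SD, with starting fluorescence B-score inside 5 SD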
#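 Test system: HEK293 cells stably expressing human MrgX1 receptor; Input: fifteen thousand cells per well; Dosing: compound delivered in addition one of three; Schedule: overnight seeding, then 1 h dark dye loading; Technique: Fluo-4 NW calcium fluorescence; Measure: B-scored fluorescence response ratio; Controls: positive and negative controls per plate.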
# MrgX1 antag conf – MrgX1 receptor antagonists, duplicate retest, confirmation, HEK293 cells, Fluo-4 calcium flux | shares compounds with MrgX1 antagonist | remaining BAM8-22 calcium response % of control (active compounds read low), % at 10 µM | 2,300 compounds, 19% hits | AID 602420, 2012 | BAM8-22 calcium flux; active compounds read low;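 active = remaining agonist calcium response no higher than 100% minus 3 SD of agonist-only control wells, with starting fluorescence near control levels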;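 also: agonist BAM8-22 given at a near maximal EC90 to ECmax level; peak minus minimum fluorescence divided by baseline after agonist addition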
# HEK293 Ca flux – nonspecific calcium signal in parental HEK293, confirmation, counter-screen for MrgX1 antagonist project, parental HEK293 cells, Fluo-4 calcium flux; 4,000 compounds, 2% hits; Fluo-4 calcium fluorescence, FDSS; fluorescence ratio F(max-min)/F0 at 10 µM; AID 624111, 2012; shares compounds with MrgX1 antagonist;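 active = duplicate-averaged calcium fluorescence ratio at least three times the standard deviation of buffer wells, a nonspecific response in parental cells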
# HEK293 Ca counter – calcium response in parental HEK293 cells, primary screen, counter-screen for MrgX1 allosteric activator project, cell-based, Fluo-4 calcium flux, duplicate; fluorescence ratio F(max-min)/F0 at 10 µM; Fluo-4 fluorescence ratio; active compounds read high; 4,000 compounds, 0.4% hits; shares compounds with MrgX1 antagonist;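 active = calcium fluorescence ratio, averaged over duplicates, at least 3 SD of the buffer-well ratio, meaning a nonspecific response in receptor-free cells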;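 also: untransfected parental HEK293 lacking MrgX1 used as counterscreen for MrgX1 allosteric activators; fluorescence change taken during the second addition on a kinetic imager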
# HEK293 Ca cntr2 – calcium response in parental HEK293 cells, primary screen, counter-screen for MrgX1 agonist project, cell-based, Fluo-4 calcium flux, duplicate, agonist mode | Fluo-4 calcium fluorescence (FDSS); active compounds read high | AID 624115, 2012 | shares compounds with MrgX1 antagonist | fluorescence ratio F(max-min)/F0 at 10 µM | 4,000 compounds, 8.7% hits;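 active = calcium fluorescence ratio at least three times the spread of buffer wells, meaning a non-specific response in parental cells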
# Starred values were filed as active, the others as inactive; i = inactive; nt = not tested or not shown.
SMILES,RGS4 block,MrgX1 antagonist,RGS4 pot,MrgX1 allo act,MrgX1 ag,MrgX1 antag conf,HEK293 Ca flux,HEK293 Ca counter,HEK293 Ca cntr2
CCc1ccc(-c2cc(C(=O)NCc3ccccn3)c3ccccc3n2)cc1,i,-5.3*,i,i,i,77%*,i,i,i
Cc1c(NC(=S)NC(=O)c2sc3ccccc3c2Cl)cccc1C(=O)O,i,i,i,i,i,nt,nt,nt,nt
CCn1c(=S)sc2c(=O)n(CC(=O)Nc3cccc(Cl)c3)c(C)nc21,i,i,i,i,i,nt,nt,nt,nt
COc1ccc(-n2c(SCC(=O)Nc3cc(C)on3)nc3c(c2=O)SCC3)cc1,i,-4.6*,i,i,i,i,i,i,i
COc1ccccc1NC(=O)c1c(Nc2ccccc2C)sc(C(=O)Nc2cccc(Cl)c2)c1N,i,i,i,i,i,nt,nt,nt,nt
CCOC(=O)c1sc(NC(=O)CSc2nc3c(cc2C#N)CCCCCC3)c(C#N)c1C,i,i,i,i,i,nt,nt,nt,nt
Cc1ccc2nc(C)c(CN3CCN(c4ccc([N+](=O)[O-])cc4Cl)CC3)n2c1,i,i,i,i,i,nt,nt,nt,nt
O=C(NCc1ccc2c(c1)OCO2)c1ccc(NS(=O)(=O)c2ccc3c(c2)OCCO3)cc1,i,-6.9*,i,i,i,i,i,i,i
Cc1cccc(NC(=O)CNC(=O)c2ccc3c(c2)OCO3)n1,i,-9.4*,i,i,i,i,i,i,i
O=C(c1ccc(Cl)c(Cl)c1)N1CCN(c2ccccn2)CC1,i,i,i,i,i,nt,nt,nt,nt
CC(=O)Nc1ccc(NC(=O)Cn2cnc3c(nnn3Cc3ccc(F)cc3)c2=O)cc1,i,-6.8*,i,i,i,i,i,i,i
Cc1cc(S(=O)(=O)Nc2ccc(C(=O)NCC(c3ccco3)N(C)C)cc2)ccc1F (centres undefined),i,i,i,i,i,nt,nt,nt,nt
Cc1cc(NC(=O)CNC(=O)C2CCCCC2)no1,nt,-5.3*,nt,i,i,i,i,i,i
Cc1ccc(NS(=O)(=O)c2ccc(OCC(N)=O)cc2)cc1,i,-9.4*,i,i,i,i,i,i,i
Cc1ccc(-n2nc3c(=O)n(CC(=O)NCc4ccccc4Cl)nc(C)c3c2C)cc1,i,i,i,i,i,nt,nt,nt,nt
CCOc1cc(O)c(-c2[nH]ncc2-c2nc(C)cs2)cc1CC,i,i,i,i,i,nt,nt,nt,nt
COc1ccc(N2CCN(C(=O)Cn3nnc(-c4cccs4)n3)CC2)cc1,i,-5.2*,i,i,i,i,i,i,i
Cc1cc(=O)[nH]c(N2CCN(Cc3ccccc3)CC2)n1,i,i,i,i,i,nt,nt,nt,nt
COc1cccc(-c2nc(NC3CCCC3)c3ccccc3n2)c1O,i,-5.1*,i,i,i,74%*,i,i,i
Cc1cc(C)cc(NC(=O)C2CCN(S(=O)(=O)c3ccc4[nH]c(=O)ccc4c3)CC2)c1,i,-6.4*,i,i,i,i,i,i,i
CN1CCN(C(c2ccc(Br)cc2)c2cc(Cl)c3cccnc3c2O)CC1 (centres undefined),i,-5.3*,i,i,i,i,i,i,i
Cc1ccc(C)c(NC(=O)Cc2nc(CCl)cs2)c1,i,i,i,i,i,nt,nt,nt,nt
Cc1ccn2c(CNCCn3cccn3)c(C(=O)N3CCCCCC3)nc2c1,i,-7.5*,i,i,i,i,i,i,i
O=C(Nc1ccccc1Oc1cccnc1)C1CCCN(Cc2ccc(F)cc2)C1 (centres undefined),i,i,i,i,i,nt,nt,nt,nt
C/C(=N\NC(=O)COc1ccc(C)cc1Br)c1cc([N+](=O)[O-])cs1,i,i,i,i,i,nt,nt,nt,nt
SMILES,RGS4 block,MrgX1 antagonist,RGS4 pot,MrgX1 allo act,MrgX1 ag,MrgX1 antag conf,HEK293 Ca flux,HEK293 Ca counter,HEK293 Ca cntr2
CCCOc1ccc(/C=C2/C(=O)ON=C2C)cc1OCC,i,i,i,i,i,nt,nt,nt,nt
Cc1cc(-c2ccc(C(C)C)c(S(=O)(=O)N3CCOc4ccccc43)c2)on1,i,i,i,i,i,nt,nt,nt,nt
Cc1ccc(CNC(=O)NC2CCCCC2)cc1,i,-5.1*,i,i,i,i,i,i,i
Cc1ccc2nc(C(C)O)[nH]c2c1 (centres undefined),i,-7.1*,i,i,i,64%*,i,i,i
C[C@]12CCC(=O)C=C1C=C[C@@H]1[C@@H]2CC[C@@]2(C)[C@H]1CC[C@@]21CCC(=O)O1,i,i,i,i,i,nt,nt,nt,nt
Cc1cc(C(=O)N2CCCC(CCC(=O)N3CCN(c4ccccn4)CC3)C2)c(C)o1 (centres undefined),i,i,i,i,i,nt,nt,nt,nt
COC(=O)C1CCN(S(=O)(=O)c2ccc(NC(C)=O)cc2)CC1,i,i,i,i,i,nt,nt,nt,nt
Cc1ccccc1OCCN(C#N)c1nc(N(C)C)nc(N(C)C)n1,i,-4.9*,i,i,i,i,i,i,i
COc1ccc(CCNC(=O)Nc2ccc([N+](=O)[O-])cc2)cc1OC,i,i,i,i,i,nt,nt,nt,nt
CCOc1cc(C(=O)NC(=S)Nn2cnnc2)cc(OCC)c1OCC,i,-4.5*,i,i,i,i,i,i,i
Cc1ccc(-n2cccc2/C=C2/C(=N)N3C(=NC2=O)SN=C3S(C)(=O)=O)cc1Cl,nt,i,nt,i,i,nt,nt,nt,nt
CS(=O)(=O)N1CCC(Oc2ccccc2C(=O)N2CCCCC2CO)CC1 (centres undefined),i,-4.6*,i,i,i,i,i,i,i

# High-throughput results (PubChem)
